Laboratory results as given in publication PMC10072318 (Bioorganic & medicinal chemistry letters, 2023).
“Also recorded” adds a separate entry of the source.

Key:
adult S. mansoni = experiment: Adult S. mansoni severity score assay; assay type: cell-based, Schistosoma mansoni; settings: for Antischistosomal activity in words: 5 μM, SAR discussion
In short: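 Adult worms were exposed to the test compound at 5 μM. Responses were scored visually at 1, 5, 24 and 48 h using a constrained nomenclature of descriptors for the worm's responses to chemical insult. Each descriptor carries a value, and these values are summed into a severity score ranging from 0 (no activity) to 4 (maximum activity).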

[1] = tested on: S. mansoni schistosomula (post-infective larvae); settings: cited from earlier work
S. mansoni adults = settings: cited from earlier work

Compound | Antischistosomal activity in words (adult S. mansoni) | further results
N#Cc1ccc(C(=O)Nc2cccc(C(F)(F)F)c2)cc1 [compound 18] | abolished activity | 
Cc1ccc(NC(=O)c2ccc(C(F)(F)F)cc2)cc1C [compound 7] | retains substantial potency | 
O=C(Nc1ccc(Cl)c(Cl)c1)c1ccccc1 [compound 25] | some activity was retained | 
O=C(Nc1ccc(F)c(F)c1)c1ccc(F)cc1 [compound 13] | activity was essentially compromised | 
COc1ccc(NC(=O)c2ccc(C(F)(F)F)cc2)cc1OC [compound 8] | inactive; also recorded: eliminated activity | 
O=C(Nc1cccc(C(F)(F)F)c1)c1ccc(F)cc1 [compound 16] | activity was essentially abolished | 
O=C(Nc1ccccc1)c1ccc(F)cc1 [compound 23] | inactive | 
Cc1ccc(NC(=O)c2ccccc2)cc1C [compound 14] | abolished activity | 
O=C(Nc1ccc(C(F)(F)F)c(C(F)(F)F)c1)c1cc(Cl)ccc1O [compound 1] |  | Killing of S. mansoni schistosomula in vitro [1]: kill S. mansoni adults[6] and schistosomula; Killing of S. mansoni adults in vitro (S. mansoni adults): kill S. mansoni adults
O=C(Nc1cccc(C(F)(F)F)c1)c1ccc(C(F)(F)F)cc1 [compound 11] |  | Time by which adult worm integrity was severely compromised (adult S. mansoni): ≤ 1 h
O=C(Nc1cccc(C(F)(F)F)c1)c1ccccc1 [compound 15] | abolished activity | 
O=C(Nc1ccc(Cl)c(Cl)c1)c1ccc(C(F)(F)F)cc1 [compound 9] |  | Time by which adult worm integrity was severely compromised (adult S. mansoni): ≤ 1 h
O=C(Nc1ccc(Cl)nn1)c1cccc(F)c1 [compound 31, N-(6-chloropyridazin-3-yl)-3-fluorobenzamide] | inactive | 
O=C(Nc1ccccc1)c1ccc(C(F)(F)F)cc1 [compound 6] | inactive | 
